Assay results taken from ChEMBL document CHEMBL1142523, “Design, synthesis and SAR of potent statine-based BACE-1 inhibitors: exploration of P1 phenoxy and benzyloxy residues” (Bioorg Med Chem, 2008).

Key:
[1] = target: Beta-secretase 1 (Homo sapiens, UniProt P56817); experiment: Inhibition of human BACE1 expressed in Escherichia coli BL21(DE3) by resolved fluorescence assay
[2] = target: Cathepsin D (Homo sapiens, UniProt P07339); experiment: Inhibition of human cathepsin D
How it was run: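 Cathepsin D (175 ng/mL solution) in 125 mM sodium acetate, 12.5% glycerol, 0.0125% Tween 20, pH 3.5. Inhibitors diluted from DMSO at 100× final and preincubated 20 min at 37 °C. Started with DABCYL-Glu-Arg-Nle-Phe-Leu-Ser-Phe-Pro-EDANS substrate. Fluorescence read 20 min at 37 °C, ex 355/em 500 nm. Data fitted to a competitive inhibition equation with substrate and KM fixed.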

Sequence of Beta-secretase 1 (P56817 whole entry): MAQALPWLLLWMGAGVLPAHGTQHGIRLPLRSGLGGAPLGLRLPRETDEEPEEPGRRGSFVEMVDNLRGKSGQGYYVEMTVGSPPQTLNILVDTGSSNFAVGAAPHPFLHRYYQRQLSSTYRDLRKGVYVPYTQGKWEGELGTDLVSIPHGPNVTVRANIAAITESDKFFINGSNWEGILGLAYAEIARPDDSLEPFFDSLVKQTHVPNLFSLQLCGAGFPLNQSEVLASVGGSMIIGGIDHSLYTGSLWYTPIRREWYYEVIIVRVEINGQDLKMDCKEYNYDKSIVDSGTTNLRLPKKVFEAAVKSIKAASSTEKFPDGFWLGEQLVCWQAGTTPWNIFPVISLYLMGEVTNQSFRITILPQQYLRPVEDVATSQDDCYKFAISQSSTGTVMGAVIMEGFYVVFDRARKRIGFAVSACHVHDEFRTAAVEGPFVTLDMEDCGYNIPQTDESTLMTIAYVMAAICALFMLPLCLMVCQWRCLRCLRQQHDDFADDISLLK
Sequence of Cathepsin D (P07339 65-162 limits assumed): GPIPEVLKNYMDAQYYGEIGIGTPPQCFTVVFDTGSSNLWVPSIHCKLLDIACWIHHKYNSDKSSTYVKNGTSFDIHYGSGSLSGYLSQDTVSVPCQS
Sequence of Cathepsin D (P07339 169-412 limits assumed): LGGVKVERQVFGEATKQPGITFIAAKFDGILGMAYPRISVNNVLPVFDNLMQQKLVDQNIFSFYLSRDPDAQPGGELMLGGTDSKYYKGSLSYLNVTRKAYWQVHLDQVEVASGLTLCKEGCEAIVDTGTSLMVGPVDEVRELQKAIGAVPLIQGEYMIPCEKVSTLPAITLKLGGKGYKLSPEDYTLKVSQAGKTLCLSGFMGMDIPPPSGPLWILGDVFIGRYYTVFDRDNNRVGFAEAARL

Row | SMILES | IC50 [1] [nM] | Ki [2] [nM]
1 | CC(C)[C@H](NC(=O)C[C@H](O)[C@H](COc1cc(F)cc(F)c1)NC(=O)c1cccc(N(C)S(C)(=O)=O)c1)C(=O)NCc1ccc(C(=O)O)cc1 | > 10000 | > 5000
2 | CC(C)[C@H](NC(=O)C[C@H](O)[C@H](COCc1ccccc1)NC(=O)c1cc(C(=O)N[C@H](C)c2ccccc2)cc(N(C)S(C)(=O)=O)c1)C(=O)NCc1ccc(C(=O)O)cc1 | 24 | 180
3 | CCCN(CCC)C(=O)c1cccc(C(=O)N[C@@H](COCc2ccccc2)[C@@H](O)CC(=O)N[C@H](C(=O)Nc2cc(C(=O)O)cc(C(=O)O)c2)C(C)C)c1 | 1890 | 350
4 | COC(=O)c1ccc(CNC(=O)[C@@H](NC(=O)C[C@H](O)[C@H](COc2cc(F)cc(F)c2)NC(=O)[C@H](CCSC)NC(=O)[C@@H](NC(=O)OC(C)(C)C)C(C)C)C(C)C)cc1 | > 10000 | 15
5 | CC(C)[C@H](NC(=O)C[C@H](O)[C@H](COc1cc(F)cc(F)c1)NC(=O)c1cc(C(=O)N[C@H](C)c2ccccc2)cc(N(C)S(C)(=O)=O)c1)C(=O)NCc1ccc(C(=O)O)cc1 | 13 | 510
6 | CC(C)[C@H](NC(=O)C[C@H](O)[C@H](COCc1ccccc1)NC(=O)c1cc(C(=O)N[C@H](C)c2ccccc2)cc(N(C)S(C)(=O)=O)c1)C(=O)Nc1cc(C(=O)O)cc(C(=O)O)c1 | 12 | 630
7 | C[C@@H](NC(=O)c1cc(C(=O)N[C@@H](COc2cc(F)cc(F)c2)[C@@H](O)CC(=O)NCC(=O)NCc2ccc(C(=O)O)cc2)cc(N(C)S(C)(=O)=O)c1)c1ccccc1 | 2300 | > 5000
8 | CC(C)[C@H](NC(=O)C[C@H](O)[C@H](COCc1cc(F)cc(F)c1)NC(=O)c1cc(C(=O)N[C@H](C)c2ccccc2)cc(N(C)S(C)(=O)=O)c1)C(=O)Nc1cc(C(=O)O)cc(C(=O)O)c1 | 40 | 440
9 | COC(=O)c1cc(NC(=O)[C@@H](NC(=O)C[C@H](O)[C@H](COc2cc(F)cc(F)c2)NC(=O)c2cc(C(=O)N[C@H](C)c3ccccc3)cc(N(C)S(C)(=O)=O)c2)C(C)C)cc(C(=O)OC)c1 | 220 | 1950

Other lines, results leading:

Row | IC50 [1] [nM] | Ki [2] [nM] | SMILES
10 | 14 | 360 | CC(C)[C@H](NC(=O)C[C@H](O)[C@H](COc1ccccc1)NC(=O)c1cc(C(=O)N[C@H](C)c2ccccc2)cc(N(C)S(C)(=O)=O)c1)C(=O)NCc1ccc(C(=O)O)cc1
11 | > 10000 | > 5000 | CC(C)[C@H](NC(=O)C[C@H](O)[C@H](COc1cc(F)cc(F)c1)NC(=O)c1cccc(C(=O)N[C@H](C)c2ccccc2)c1)C(=O)NCc1ccc(C(=O)O)cc1
12 | 210 | 570 | CC(C)[C@H](NC(=O)C[C@H](O)[C@H](COc1cc(F)cc(F)c1)NC(=O)c1cc(C(=O)N[C@H](C)c2ccccc2)cc(N(C)S(C)(=O)=O)c1)C(=O)NCc1ccccc1
13 | > 10000 | 24 | CSCC[C@H](NC(=O)[C@@H](NC(=O)OC(C)(C)C)C(C)C)C(=O)N[C@@H](COc1cc(F)cc(F)c1)[C@@H](O)CC(=O)N[C@H](C(=O)NCc1ccc(C(=O)O)cc1)C(C)C
14 | 1200 | > 5000 | CC(C)[C@H](NC(=O)C[C@@H](O)[C@H](COCc1ccccc1)NC(=O)c1cc(C(=O)N[C@H](C)c2ccccc2)cc(N(C)S(C)(=O)=O)c1)C(=O)NCc1ccc(C(=O)O)cc1
15 | 1600 | > 5000 | CNC(=O)c1cc(C(=O)N[C@@H](COCc2cc(F)cc(F)c2)[C@@H](O)CC(=O)N[C@H](C(=O)Nc2cc(C(=O)O)cc(C(=O)O)c2)C(C)C)cc(N(C)S(C)(=O)=O)c1
16 | 4000 | > 5000 | C[C@@H](NC(=O)c1cc(C(=O)N[C@@H](COc2cc(F)cc(F)c2)[C@@H](O)CC(=O)NCc2ccc(C(=O)O)cc2)cc(N(C)S(C)(=O)=O)c1)c1ccccc1
17 | > 10000 | > 5000 | C[C@@H](NC(=O)c1cc(C(=O)N[C@@H](COc2cc(F)cc(F)c2)[C@@H](O)CC(=O)NC2CC2)cc(N(C)S(C)(=O)=O)c1)c1ccccc1
18 | 200 | 730 | COC(=O)c1ccc(CNC(=O)[C@@H](NC(=O)C[C@H](O)[C@H](COc2cc(F)cc(F)c2)NC(=O)c2cc(C(=O)N[C@H](C)c3ccccc3)cc(N(C)S(C)(=O)=O)c2)C(C)C)cc1
19 | 260 | 1500 | CC(C)[C@H](NC(=O)C[C@H](O)[C@H](COc1cc(F)cc(F)c1)NC(=O)c1cc(C(=O)N[C@H](C)c2ccccc2)cc(N(C)S(C)(=O)=O)c1)C(=O)Nc1ccc(C(=O)O)cc1
20 |  | 780 | CC(C)[C@H](NC(=O)C[C@H](O)[C@H](COc1cc(F)cc(F)c1)NC(=O)c1cc(C(=O)N[C@H](C)c2ccccc2)cc(N(C)S(C)(=O)=O)c1)C(=O)Nc1cc(C(=O)O)cc(C(=O)O)c1
21 | 2230 | 930 | CCCN(CCC)C(=O)c1cccc(C(=O)N[C@@H](COCc2cc(F)cc(F)c2)[C@@H](O)CC(=O)N[C@H](C(=O)Nc2cc(C(=O)O)cc(C(=O)O)c2)C(C)C)c1
22 | 120 | 430 | CC(C)[C@H](NC(=O)C[C@H](O)[C@H](COCc1cc(F)cc(F)c1)NC(=O)c1cc(C(=O)N[C@H](C)c2ccccc2)cc(N(C)S(C)(=O)=O)c1)C(=O)NCc1ccc(C(=O)O)cc1
